Results published in ChEMBL document CHEMBL1909507, “Substituted phenyl 4-(2-oxoimidazolidin-1-yl)benzenesulfonamides as antimitotics. Antiproliferative, antiangiogenic and antitumoral activity, and quantitative structure-activity relationships” (Eur J Med Chem, 2011).
Calls of active or inactive are those of the source. The calls are words filed in the database; no cut-off is given here.

Assays:
MDA-MB-231 [1] = assay: Antiproliferative activity against human MDA-MB-231 after 48 hrs by SRB assay; format: functional, cell-based; conditions: MDA-MB-231, 48 h
CHO-TAX 5-6 [2] = assay: Ratio of IC50 for paclitaxel-resistant CHO-TAX 5-6 cells to IC50 for CHO cells; format: functional, Cricetulus griseus
Procedure, shortened: (§1)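 Each ratio is the IC50 in the resistant line divided by the IC50 in its parental line (CHO for CHO-TAX 5-6 and CHO-VV 3-2; CEM for CEM-VLB).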

[3] = Antiproliferative activity against mouse B16F0 after 48 hrs by SRB assay
CHO = assay: Antiproliferative activity against Chinese hamster CHO after 48 hrs by SRB assay; conditions: Cricetulus griseus
[4] = Antiproliferative activity against mouse P388D1 after 48 hrs by SRB assay; conditions: P388D1, 48 h
[5] = Antiproliferative activity against human multidrug-resistant CEM/VLB cells after 48 hrs by SRB assay; format: functional
K562 = assay: Antiproliferative activity against human K562 after 48 hrs by SRB assay; format: functional, cell-based; conditions: K562, 48 h
M21 [6] = assay: Antiproliferative activity against human M21 cells after 48 hrs by SRB assay; format: functional, cell-based; conditions: M21, 48 h
Procedure, shortened: (§2)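 Adherent cells were seeded per line (e.g. HT-29 5000, M21 3500, MCF7 7500, CHO and CHO-VV 3-2 and CHO-TAX 5-6 1000 cells/well) and grown 24 h at 37 °C, 5% CO₂. DMSO-solubilized drug was diluted in medium and added at 1000–0.98 nM for 48 h. Cells were fixed with cold 10% TCA and stained with 0.1% sulforhodamine B, with absorbance read at 530–565 nm.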

CHO-VV 3-2 [7] = assay: Ratio of IC50 for colchicine and vinblastine-resistant CHO-VV 3-2 cells to IC50 for CHO cells; format: functional, Cricetulus griseus; procedure, shortened: as §1
M21 [8] = assay: Cell cycle arrest in human M21 cells assessed as accumulation at G0/G1 phase at 5 times IC50 after 24 hrs using propidium iodide staining by flow cytometric analysis (reference value: 61%); format: functional
Procedure, shortened: (§3)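 Cells were trypsinized, fixed in ice-cold ethanol, treated with RNase, and stained with propidium iodide (1 mg/mL stock) for 1 h on ice. Cell-cycle distribution was measured by flow cytometry.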

M21 [9] = assay: Cell cycle arrest in human M21 cells assessed as accumulation at S phase at 5 times IC50 after 24 hrs using propidium iodide staining by flow cytometric analysis (reference value: 30%); format: functional; procedure, shortened: as §3
CCRF-CEM [10] = assay: Antiproliferative activity against human CEM after 48 hrs by SRB assay; format: functional, cell-based
HT-1080 [11] = assay: Antiproliferative activity against human HT1080 after 48 hrs by SRB assay; format: functional, cell-based; conditions: HT-1080, 48 h; procedure, shortened: as §2
M21 [12] = assay: Disruption of cytoskeleton microtubule structure of human M21 cells at 5 times IC50 after 16 hrs by indirect immunofluorescence assay; format: functional, cell-based
Procedure, shortened: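 Cells were fixed in 3.7% formaldehyde, permeabilized with saponin, and stained with anti-β-tubulin TUB 2.1, Alexa-488 anti-mouse secondary and DAPI. Fluorescence microscopy was used for imaging.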

CHO-TAX 5-6 [13] = assay: Antiproliferative activity against paclitaxel-resistant CHO-TAX 5-6 cells after 48 hrs by SRB assay; format: functional, cell-based; conditions: Cricetulus griseus, CHO-TAX 5-6, 48 h; procedure, shortened: as §2
M21 [14] = assay: Cell cycle arrest in human M21 cells assessed as accumulation at G2/M phase at 5 times IC50 after 24 hrs using propidium iodide staining by flow cytometric analysis (reference value: 9%); format: functional; procedure, shortened: as §3
SK-OV-3 = assay: Antiproliferative activity against human SKOV3 after 48 hrs by SRB assay; format: functional, cell-based; conditions: SK-OV-3, 48 h; procedure, shortened: as §2
HT-1080 [15] = assay: Antitumor activity against human HT1080 cells xenografted in chicken chorioallantoic membrane assessed as inhibition of tumor growth at 3 ug, iv measured on day 17 by CAM assay; format: functional
Procedure, shortened: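 Fertilized chicken eggs were incubated 10 days, then 3.5 × 10⁵ HT-1080 cells/egg were applied to the exposed chorioallantoic membrane. On day 11, drug was given iv in DMSO diluted in excipient (ethanol:cremophor:PBS 6.25:6.25:87.5). Read-out was tumor wet weight as % of untreated eggs, plus chick mortality. Data were pooled from two independent experiments of 10–12 eggs each.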

DU-145 = assay: Antiproliferative activity against human DU145 after 48 hrs by SRB assay; format: functional, cell-based; conditions: DU-145, 48 h
CCRF-CEM [16] = assay: Ratio of IC50 for human multidrug-resistant CEM/VLB cells to IC50 for human CEM cells; format: functional; procedure, shortened: as §1
MDA-MB-231 [17] = assay: Displacement of N,N'-ethylenebis(iodoacetamide) from beta-tubulin colchicine-binding site in human MDA-MB-231 cells at 1000 times IC50 preincubated for 2 hrs before N,N'-ethylenebis(iodoacetamide) addition measured after 1.5 hrs by chemiluminescence assay; format: cell-based
Procedure, shortened: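 EBI (100, final) was added for 1.5 h at 37 °C with drug present; control was 0.5% DMSO. Sonicated lysates (20 µg protein) were run on 10% SDS-PAGE and blotted with anti-β-tubulin TUB 2.1. The β-tubulin–EBI adduct was scored by ECL.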

HT-29 = assay: Antiproliferative activity against human HT-29 cells after 48 hrs by SRB assay; format: functional, cell-based; conditions: HT-29, 48 h; procedure, shortened: as §2
CHO-VV 3-2 [18] = assay: Antiproliferative activity against colchicine and vinblastine-resistant CHO-VV 3-2 cells after 48 hrs by SRB assay; format: functional, cell-based; conditions: Cricetulus griseus, CHO-VV 3-2, 48 h; procedure, shortened: as §2
L1210 = assay: Antiproliferative activity against mouse L1210 after 48 hrs by SRB assay; format: functional, cell-based; conditions: L1210, 48 h
[19] = Toxicity against fertilized chicken embryo assessed as mortality at 3 ug, iv by CAM assay; format: organism-based, Gallus gallus; conditions: in vivo, read-out: Activity
Procedure, shortened: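 HT-1080 fibrosarcoma cells (3.5 × 10⁵ cells/egg) grafted onto the chorioallantoic membrane of fertilized chicken eggs (10 days preincubation). On day 11, drug in DMSO diluted into excipient (ethanol:cremophor:PBS 6.25:6.25:87.5) given iv at 3 µg per egg. Chick mortality recorded over 7-day tumor growth period. Untreated eggs as negative controls and for normalization. Cumulative results from two independent experiments, 10–12 eggs each.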

MCF7 = assay: Antiproliferative activity against human MCF7 cells after 48 hrs by SRB assay; format: functional, cell-based; conditions: MCF7, 48 h; procedure, shortened: as §2

Compound | IC50 (MDA-MB-231 [1]) | Ratio IC50 (CHO-TAX 5-6 [2]) | IC50 [3] | IC50 (CHO) | IC50 [4] | IC50 [5] | IC50 (K562) | IC50 (M21 [6]) | Ratio IC50 (CHO-VV 3-2 [7]) | Activity (M21 [8]) | Activity (M21 [9]) | IC50 (CCRF-CEM [10]) | IC50 (HT-1080 [11]) | Activity (M21 [12]) | IC50 (CHO-TAX 5-6 [13]) | Activity (M21 [14]) | IC50 (SK-OV-3) | IC50 (DU-145) | Ratio IC50 (CCRF-CEM [16]) | Activity (MDA-MB-231 [17]) | other results
COc1cccc(NS(=O)(=O)c2ccc(N3CCNC3=O)cc2)c1 | 730 nM | 0.61 | 370 nM | 330 nM | 250 nM | 700 nM | 230 nM | 65 nM | 1.4 | 10% | 29% | 260 nM | 200 nM | Active | 200 nM | 61% | 240 nM | 650 nM | 2.7 | Active | growth inhibition (GI) (HT-1080 [15]): 41%; IC50 (HT-29): 120 nM; IC50 (CHO-VV 3-2 [18]): 450 nM; IC50 (L1210): 240 nM; mortality [19]: 16%; IC50 (MCF7): 120 nM
COc1cc(NS(=O)(=O)c2ccc(N3CCNC3=O)cc2)cc(OC)c1OC | 45 nM | 0.89 | 58 nM | 190 nM | 38 nM | > 250 nM | 19 nM | 13 nM | >1.3 | 12% | 12% | 23 nM | 17 nM | Active | 170 nM | 74% | 22 nM | 51 nM | >11 | Active | growth inhibition (GI) (HT-1080 [15]): 25%; IC50 (HT-29): 21 nM; IC50 (CHO-VV 3-2 [18]): > 250 nM; IC50 (L1210): 21 nM; mortality [19]: 40%; IC50 (MCF7): 18 nM
O=C1NCCN1c1ccc(S(=O)(=O)Nc2ccc3[nH]ccc3c2)cc1 | 3600 nM | 0.49 | 770 nM | 1310 nM | 520 nM | 4840 nM | 340 nM | 87 nM | 1.4 | 27% | 22% | 410 nM | 230 nM | Active | 640 nM | 51% | 280 nM | 1370 nM | 12 | Active | inhibition (HT-1080 [15]): inactive; IC50 (HT-29): 130 nM; IC50 (CHO-VV 3-2 [18]): 1860 nM; IC50 (L1210): 260 nM; mortality [19]: 8%; IC50 (MCF7): 170 nM
Cc1cccc(NS(=O)(=O)c2ccc(N3CCNC3=O)cc2)c1 | 1270 nM | 0.65 | 290 nM | 230 nM | 250 nM | 370 nM | 200 nM | 69 nM | 1.2 | 1% | 16% | 200 nM | 210 nM | Active | 150 nM | 83% | 200 nM | 580 nM | 1.9 | Active | inhibition (HT-1080 [15]): inactive; IC50 (HT-29): 110 nM; IC50 (CHO-VV 3-2 [18]): 280 nM; IC50 (L1210): 180 nM; mortality [19]: 8%; IC50 (MCF7): 190 nM
